Laboratory results from ChEMBL document CHEMBL4513216, “Probing the Open Global Health Chemical Diversity Library for Multistage-Active Starting Points for Next-Generation Antimalarials” (ACS Infect Dis, 2020).

Test: Toxicity liver stage against HepG2, at 10uM
Format: cell-based
Set-up: test concentration 10 uM, cell line HepG2-A16-CD81EGFP
Conditions: human, HepG2-A16-CD81EGFP cells; read-out: INHIBITION
Method in brief: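 Uninfected HepG2-A16-CD81EGFP cells, 3 × 10^3 per well, 1536-well, plated on prespotted compound at 10 μM final, parasite-free screening media added to match infected plates; puromycin 10 μM positive, DMSO 0.5% negative; run in parallel with 48 h PbLuc assay at 37 °C, 5% CO2; viability by CellTiter-Glo luminescence, normalized to controls.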

Row | SMILES | cytotoxicity at 10 µM [%]
1 | CCc1nc(C2CCCN(C(=O)c3c[nH]c(C(C)C)n3)C2)no1 (stereo not given) | -5.43
2 | Cn1cc(C2CCCN2C(=O)CS(=O)(=O)C2CCCC2)cn1 (stereo not given) | -4.8
3 | CNc1ncc(CN(C)C(=O)[C@@]23CNC[C@@H]2CN(C2CCCC2)C3)cn1 | 0.153
4 | CN(C)C(=O)N1CCN(C(=O)c2ccc(Cl)c(Cl)c2)C(C)(C)C1 | -4.71
5 | CC(CN1CCOC1=O)NC(=O)c1ccccc1Oc1ccccc1 (stereo not given) | 1.2
6 | CC(=O)Nc1ccc2nc(-c3nccn3C[C@@H]3CCCO3)ccc2c1 | -8.18
7 | Cn1cc(C(=O)N2CC[C@@H]3[C@@H]2CCN3Cc2cccnc2)cn1 | 3.06
8 | CC(=O)N1CCC(c2noc(C3CCC(=O)N3)n2)CC1 (stereo not given) | 1.64
9 | O=C(Nc1cnn(CCN2CCOCC2)c1)c1ccccc1Cl | -5.81
10 | Cc1ccnc(C2CCN(CCCOc3ccccc3F)C2)n1 (stereo not given) | 6.04
11 | Cc1cc(C2CCCN(C(=O)COc3ccc(F)cc3)C2)n[nH]1 (stereo not given) | 3.59
12 | Cn1ncc2c1NC(=O)CC2c1ccc(Cl)cc1Cl (stereo not given) | 59.9
13 | CCCOc1cc(C)ccc1NC(=O)NCCC(=O)N(C)C | -13.9
14 | O=C(CS(=O)(=O)Cc1cc(Cl)c2c(c1)OCO2)N1CCCC1 | -8.91
15 | Cc1nn(C)c(N2CCOCC2)c1CNC1CCS(=O)(=O)C1 (stereo not given) | -3.99
16 | O=C(NCCO)C1(CC2CC(c3ccc(F)cc3)=NO2)CCOCC1 (stereo not given) | -2.55
17 | CN(C)c1ncc(-c2cncnc2)c(C2CNCCO2)n1 (stereo not given) | 1.69
18 | CC1c2ncc(Cn3cccn3)n2CCN1S(=O)(=O)C1CC1 (stereo not given) | -108
19 | CCNC(=O)[C@@H]1C[C@H](N)CN1C(=O)CCc1ccccc1Cl | 4.79
20 | Cc1nn(C)c(C)c1CCC(=O)NCC1(C(N)=O)CCOCC1 | 7.75
21 | CNC(=O)CS(=O)(=O)C1CCN(S(=O)(=O)c2cccc(C(C)=O)c2)CC1 | 5.85
22 | CCc1ccc(CN2CCN(c3ncc(Cl)cn3)CC2)nc1 | 8.45

Row | SMILES | cytotoxicity at 10 µM [%]
23 | CN(C)c1ncc(-c2ccc(C(N)=O)cc2)c(C2CNCCO2)n1 (stereo not given) | -1.42
24 | CSCC[C@@H](CO)n1ccnc1-c1ccncc1 | 7.21
25 | NC(=O)Cn1ccc(O)c(Cc2ccc(Cl)cc2Cl)c1=O | 8.85
26 | CN(C)c1cc(NCc2cnc3n2CCN(CC2CC2)CC3)ncn1 | -2.57
27 | CCN(CC)c1ccc(NC(=O)NC(C)Cn2cccn2)cn1 (stereo not given) | 1.35
28 | Cc1ccc(CCCC(=O)N2CC(=O)Nc3cccnc32)s1 | -36.6
29 | Cc1ccc(NC2CCCN(Cc3ccc(Cl)cc3)C2)nn1 (stereo not given) | -5.98
30 | CCC(CO)N(Cc1cccc(-n2cccn2)c1)Cc1cccs1 (stereo not given) | 7.63
31 | CCc1nccn1CC(=O)N1C[C@@H]2CC[C@H]1CN(C(=O)N(C)C)C2 | -4.67
32 | CN(CC(=O)Nc1ccc(Br)cn1)C(=O)C(C)(C)C | -11.9
33 | CC(C)N(C)Cc1nnc2n1CCCN(C(=O)C1CCCO1)C2 (stereo not given) | 19
34 | COc1ccc(CNC(=O)NCCCNS(C)(=O)=O)cc1OC | -10.6
35 | CNC(=O)C1CN(C(C)C)CCN1c1ncccn1 (stereo not given) | 1.22
36 | CC(C)Cc1noc(C2CCCCN2C(=O)CCc2cnn(C)c2)n1 (stereo not given) | 3.6
37 | N#Cc1ccnc(NCc2cc3n(n2)CCCN(C(=O)C2CCC2)C3)c1 | -135
38 | O=S(=O)(CCNCCn1cccn1)c1ccccc1 | 11.5
39 | CCOC(=O)N1CCC(OC)c2ccccc2N(CC(=O)NC)C(=O)C1 (stereo not given) | 9.12
40 | CCCc1n[nH]c(C2CN(C(=O)CCn3cc(C)cn3)CCO2)n1 (stereo not given) | 10.3
41 | O=C1CN(C(=O)c2cc(-c3ccco3)nc3c(Cl)cccc23)CCN1 | -5.2
42 | CC(=O)N(Cc1ncc(C(C)C)o1)C1CCN(Cc2nccn2C)C1 (stereo not given) | -3.81
43 | CCCN(CC1CC1)S(=O)(=O)c1ccc(NC(C)=O)cc1 | 9.35
44 | CSc1nccc(NCC2CNCCO2)n1 (stereo not given) | 2.56

Row | SMILES | cytotoxicity at 10 µM [%]
45 | OCc1ccc(OCC(F)(F)F)cc1 | -11.9
46 | O=C(Nc1ccc(Cl)cn1)C1CCCN(CCc2ccccn2)C1 (stereo not given) | 7.33
47 | CCN(CC)C1(Cc2cc(-c3cccc(O)c3)on2)COC1 | 7.71
48 | O=C(NCCn1cccc1)C(c1cccnc1)N1CCCC1 (stereo not given) | -54.5
49 | CC(C)c1ncc2c(n1)CN(Cc1cccc(OCC(N)=O)c1)CC2 | -7.44
50 | CCC(=O)N1CCC(c2nc(O)c3c(n2)CN(C2CCCCC2)CC3)C1 (stereo not given) | -15.7
51 | NC(=O)CN1CCCCC1c1nc(N)ncc1-c1cccc(F)c1 (stereo not given) | -13.5
52 | Cc1ccc(C(=O)N2CCC3(CCN(C(=O)c4cccnc4)C3)CC2)o1 | 0.101
53 | Cc1cn2c(n1)CCC(NC(=O)c1[nH]nc(C)c1Br)C2 (stereo not given) | -17.6
54 | CN(Cc1cnc(N)nc1)C(=O)c1coc(COc2cccc(F)c2)n1 | 0.998
55 | NS(=O)(=O)c1ccc(CNC(=O)c2ccc(Cl)cc2F)cc1 | -1.59
56 | CN(Cc1n[nH]c2c1CCC2)C(=O)CCc1cc2n(n1)CCCNC2 | -0.861
57 | Cc1cccc(C2CCCN(C(=O)CN3CCC(C(N)=O)CC3)C2)c1 (stereo not given) | -5.17
58 | COc1cccc(CN2CCCCC2Cn2nc(C)nc2C)c1 (stereo not given) | -11.5
59 | CNC(=O)NC(=O)C(C)N1CCC(c2c[nH]c3ccc(OC)cc23)CC1 (stereo not given) | 12.5
60 | Cc1csc(C2(NCc3nnc(-c4ccco4)o3)CCCC2)n1 | 0.416
61 | O=C(Nc1ccccc1OCCc1ccccn1)N1CCOCC1 | 3.18
62 | CC(C)NC(=O)c1nnc2ccc(N3CCOCC3)cc2n1 | 1.86
63 | COCC1c2c(cnn2CC2CC2)CCN1Cc1ccc(C)o1 (stereo not given) | -0.201
64 | CC(=O)c1ccc(S(=O)(=O)NCc2cccnc2N(C)C)cc1 | 12.6
65 | CCCn1ncc(C(=O)N2CCN([C@H]3CCCC[C@@H]3O)CC2)c1C | -137
66 | COc1cccc(CC2(C(=O)O)CCN(c3nccs3)CC2)c1 | -9.59

Row | SMILES | cytotoxicity at 10 µM [%]
67 | O=C1[C@H]2CN(C3CCOCC3)C[C@H]2CN1Cc1cccc(F)c1 | -117
68 | O=C(N1CCCC(n2cncn2)C1)C1(c2ccccc2F)CCCC1 (stereo not given) | -4.24
69 | Cc1ccc(NC(=O)C2CSCN2C(=O)c2cnsn2)c(C)c1 (stereo not given) | -0.955
70 | CC(C)Cc1cc(C(=O)N2CCCC(n3cncn3)C2)[nH]n1 (stereo not given) | -3.9
71 | CN(C)C(=O)N1CCC[C@]2(C(=O)N(C)C)CN(c3ccccn3)C[C@@H]2C1 | 7.13
72 | Cc1nn(C)c(C)c1OCC(=O)N1CCCc2c(F)ccc(F)c21 | 2.27
73 | CCCC(O)CN1CCC(=O)N(CC2CC2)Cc2cc3c(cc21)OCO3 (stereo not given) | -1.89
74 | CN(C)c1ccc(NC(=O)NCc2cccnc2N(C)C)cn1 | -20.9
75 | CCc1noc(CN(C)Cc2cc3ccc(Cl)cc3[nH]c2=O)n1 | 4.92
76 | CC(C)CN1CCS(=O)(=O)[C@@H]2CCN(S(=O)(=O)c3ccccc3)CC[C@@H]21 | 3.62
77 | CN(C(=O)Nc1ccccn1)C1CCCN(c2ccccc2)C1=O (stereo not given) | -6.63
78 | COc1cc(O)cc2c1C(=O)CC(c1ccc(O)cc1)O2 (stereo not given) | -3.07
79 | CCC(CO)N(Cc1ccsc1)CC1CC1 (stereo not given) | 11.5
80 | CCC[C@@H]1CN(S(=O)(=O)c2ccc(C)c(F)c2)C[C@H]1N(C)C | 26.7
81 | CC(C)CN1C[C@H]2CCN(C(=O)c3ccccn3)CC[C@H]2S1(=O)=O | 0.582
82 | CCc1nc(C)c(C(=O)NCCN2CCN(C(C)=O)CC2)s1 | -10.4
83 | COCCNC(=O)c1cnc(N(C)C)nc1C | -5.33
84 | CN(Cc1cc(C2CC2)[nH]n1)C(=O)c1ccccc1C1CCNC1 (stereo not given) | 1.89
85 | COCC(=O)N1CCO[C@H]2[C@H](OC)CC[C@@H]21 | 6.61
86 | O=C1CN(C(=O)c2cccc(OCc3cscn3)c2)CCN1 | 1.9
87 | Cc1ncnc2c1CCN(Cc1cccs1)CC2 | 1.17
88 | CN1CCOC[C@H]1c1nc(-c2ccc(F)cc2F)c[nH]1 | -5.66

Row | SMILES | cytotoxicity at 10 µM [%]
89 | CNC(=O)[C@@H](CC(C)C)N1CCC[C@H]1C(=O)N(C)Cc1cccnc1 | 3.95
90 | O=C(CCOCc1ccccc1)N1CCCC1c1noc(C2CC2)n1 (stereo not given) | -4.74
91 | CCC[C@@H]1CN(Cc2ccccc2OC(F)(F)F)C[C@H]1NC(C)=O | 5.5
92 | Cc1nc(CN2CCO[C@@H]3CNCC[C@@H]3C2)cs1 | 4.47
93 | Cc1cccc(CN2C[C@@H]3CCCO[C@@H]3[C@H](NS(C)(=O)=O)C2)n1 | -8.06
94 | CCN1C(=O)CCC12CCCN(S(=O)(=O)c1cccc(C)c1)CC2 (stereo not given) | -4.54
95 | CCOC1COC2(CCN(c3ccccn3)CC2)C1 (stereo not given) | 3.77
96 | CCn1nc(C)c2c1cnn2CC(=O)NC(C)c1cccc(OC)c1 (stereo not given) | 25.8
97 | CCOC1CC2(CCN(C(C)=O)CC2)c2cc(F)ccc21 (stereo not given) | -143
98 | CC(C)C(=O)Nc1ccc(Sc2nncn2C)c(Cl)c1 | -1.18
99 | CS(=O)(=O)CCOCCNc1ccc2ccc(F)cc2n1 | 3.55
100 | Cn1cc(C2(C)CN(c3ncccc3C#N)CCO2)cn1 (stereo not given) | 4.48
101 | COc1ccccc1CNC(=O)C(C)N1CC(n2cc(C)cn2)C1 (stereo not given) | 6.15
102 | CC(C)CCN1CCc2[nH]nc(C(=O)N3CCCC3C)c2C1 (stereo not given) | 4.32
103 | CCc1ccccc1CN1CCC(N2CCCC2=O)CC1 | -2.53
104 | Cc1cc(CNc2ccc(C(=O)N3CCc4ccccc43)cn2)on1 | -0.0529
105 | CC1CN(C)c2ccccc2CN1C(=O)c1ccoc1 (stereo not given) | -2.84
106 | COc1ccc(OC)c(CNc2nnc(C(C)(C)C)o2)c1 | -6.1
107 | Cc1nc(C)n(CC2CCCN(c3ncnc4sccc34)C2)n1 (stereo not given) | 36.2
108 | CC(=O)NCCn1ccnc1-c1cccc(C(C)N(C)C)c1 (stereo not given) | 2.4
109 | COc1ccc(-c2n[nH]c(C)c2CC(=O)NCC2CCOCC2)cc1 | -4.28
110 | Cc1noc(C)c1CN1CC[C@H]2OCC[C@@]2(C(=O)N2CCOCC2)C1 | -77.2
